Experimental data as given in ChEMBL document CHEMBL3751823, “Design, synthesis and antitrypanosomal activities of 2,6-disubstituted-4,5,7-trifluorobenzothiophenes” (Eur J Med Chem, 2016).
pIC50: −log10 of the molar value.

Legend:
MCF7 = assay: Cytotoxicity against human MCF7 cells assessed as inhibition of cell proliferation; format: cell-based
[1] = tested on: Trypanosoma brucei rhodesiense; assay: Antitrypanosomal activity against Trypanosoma brucei rhodesiense STIB 900 after 72 hrs by alamar blue assay; format: functional, organism-based; details: STIB 900, 72 h
Summary of the method: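 Bloodstream forms of clone STIB 900 (patient isolate, Tanzania 1982), 1 × 10^3 per well, exposed to 3-fold serial dilutions from a top concentration of 30 μg/ml. DMSO stocks were diluted in medium. Incubation 72 h at 37 °C, 5% CO2, in triplicate. Alamar Blue was then added for 2-4 h more. Fluorescence read at ex 530/em 580 nm, IC50 by curve fit.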

[2] = Selectivity index, ratio of IC50 for cytotoxicity against human MCF7 cells to IC50 for Trypanosoma brucei rhodesiense STIB 900; format: toxicity, cell-based; details: read-out: Ratio IC50

Compound	pIC50 (MCF7)	pIC50 [1]	selectivity ratio [2]
COC(=O)c1cc2c(F)c(F)c(-n3ccnc3)c(F)c2s1	< 4.00	3.89	
COC(=O)c1cc2c(F)c(F)c(Sc3ccc(C(C)(C)C)cc3)c(F)c2s1	< 4.30	4.17	
COC(=O)c1cc2c(F)c(F)c(-n3cnc4ccccc43)c(F)c2s1	< 4.92	6.22	> 20
Nc1nc(N)nc(Nc2ccc([As]3SCC(CO)S3)cc2)n1 (configuration not stated) [MELARSOPROL]		7.29	
COC(=O)CSc1c(F)c(F)c2cc(C(=O)OC)sc2c1F	< 4.60	< 5.00	
CC(C)(C)c1ccc(Sc2c(F)c(F)c3cc(C(=O)c4ccccc4)sc3c2F)cc1	< 4.60	4.50	
O=C(c1ccccc1)c1cc2c(F)c(F)c(-n3cnc4ccccc43)c(F)c2s1	< 4.60	6.28	50
COC(=O)c1cc2c(F)c(F)c(Sc3ccccc3Br)c(F)c2s1	< 4.60	4.92	
COC(=O)c1cc2c(F)c(F)c(Oc3ccccc3Br)c(F)c2s1	< 4.60	4.52	
O=C(CSc1c(F)c(F)c2cc(C(=O)c3ccccc3)sc2c1F)c1ccccc1	< 4.30	< 5.00	
O=C(c1ccccc1)c1cc2c(F)c(F)c(-n3ccnc3)c(F)c2s1	< 4.22	4.48	
O=C(c1ccccc1)c1cc2c(F)c(F)c(Sc3ccccc3Br)c(F)c2s1	< 4.60	5.01	
O=C(c1ccccc1)c1cc2c(F)c(F)c(Oc3ccccc3Br)c(F)c2s1	< 4.60	4.80	
